Paper PMC12008863 (Journal of Translational Medicine, 2025)

Experiments:
[1] = tested on: VEGFA; assay: Western blot of rat retina; assay type: in vivo, rat (Sprague–Dawley); settings: intravitreal AAV9, n = 3; Fig. S13C
In short: (§1)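 STZ-diabetic male Sprague–Dawley rats (6–8 weeks) were given intravitreal AAV9 (5 μL, 1 × 10^12 vg/mL) every 8 weeks, with saline controls. Retinal protein was extracted in RIPA with protease and phosphatase inhibitors, run on 10% SDS–PAGE and transferred to PVDF. Membranes were blocked in 5% skimmed milk, probed with primary then secondary antibody, and developed by ECL.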

[2] = tested on: fibronectin; assay: Immunohistochemistry of rat retina; assay type: in vivo, rat (Sprague–Dawley); settings: vs STZ and STZ + NC; intravitreal AAV9, 16 weeks, n = 3; Fig. 6B
In short: (§2)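 In the STZ-induced DR model in male SD rats, animals received intravitreal AAV9 (5 μL, 1 × 10^12 vg/mL, every 8 weeks; saline control; n = 8/group). At 16 weeks, eyeballs were paraffin-embedded and cut at 5 μm. Immunohistochemistry for fibronectin or PCNA followed, with relative positivity ratio quantified; n = 3.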

[3] = tested on: HIF-1α; assay: Immunohistochemistry of rat retina; assay type: in vivo, rat (Sprague–Dawley); settings: intravitreal AAV9, 16 weeks, n = 3; Fig. 6D
In short: (§3)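 Male Sprague–Dawley rats, 6–8 weeks old, with STZ-induced diabetic retinopathy. Under intraperitoneal ketamine (80 μg/g) and xylazine (4 μg/g), rats received 5 μL intravitreal AAV9 (1 × 10^12 vg/mL) carrying the test sequence every 8 weeks; saline as control; n = 8 rats per group. At 16 weeks, eyes were paraffin-embedded, cut at 5 μm and immunostained. Relative positivity ratio scored; mean ± SD.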

[4] = tested on: rno-miR-223-3p; assay: qPCR in rat retina; assay type: in vivo, rat (Sprague–Dawley); settings: increased by STZ; intravitreal AAV9, n = 3; Fig. 8A
[5] = tested on: FBXW7; assay: Western blot of rat retinal tissue; assay type: in vivo, rat (Sprague–Dawley); settings: decreased by STZ; intravitreal AAV9, n = 3; Fig. 8D
[6] = tested on: STAT4; assay: Western blot of rat retinal tissue; assay type: in vivo, rat (Sprague–Dawley); settings: increased by STZ; intravitreal AAV9, n = 3; Fig. 8C
[7] = tested on: Notch 1; assay: Western blot of rat retinal tissue; assay type: in vivo, rat (Sprague–Dawley); settings: increased by STZ; intravitreal AAV9, n = 3; Fig. 8E
[8] = tested on: VEGFA; assay: Immunohistochemistry of rat retina; assay type: in vivo, rat (Sprague–Dawley); settings: intravitreal AAV9, 16 weeks, n = 3; Fig. 6E
In short: as §3

[9] = tested on: p-STAT4; assay: Western blot of rat retinal tissue; assay type: in vivo, rat (Sprague–Dawley); settings: increased by STZ; intravitreal AAV9, n = 3; Fig. 8C
[10] = tested on: PCNA; assay: Immunohistochemistry of rat retina; assay type: in vivo, rat (Sprague–Dawley); settings: vs STZ and STZ + NC; intravitreal AAV9, 16 weeks, n = 3; Fig. 6C
In short: as §2

[11] = tested on: p-AKT; assay: Western blot of rat retinal tissue; assay type: in vivo, rat (Sprague–Dawley); settings: increased by STZ; intravitreal AAV9, n = 3; Fig. 8F
[12] = tested on: HIF-1α; assay: Western blot of rat retina; assay type: in vivo, rat (Sprague–Dawley); settings: intravitreal AAV9, n = 3; Fig. S13B
In short: as §1

[13] = tested on: p-mTOR; assay: Western blot of rat retinal tissue; assay type: in vivo, rat (Sprague–Dawley); settings: increased by STZ; intravitreal AAV9, n = 3; Fig. 8G
[14] = tested on: hsa-miR-223-3p; assay: qPCR in hRECs; assay type: cell-based, human; settings: high glucose, 1 μM, n = 5, Fig. 4B
In short: (§4)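 hRECs (passages 5–6) cultured 120 h in high-glucose (25 mM) medium with 1 μM test compound, alongside low-glucose and mannitol osmotic controls. Total RNA extracted and measured by qPCR: STAT4 mRNA normalised to GAPDH; hsa-miR-223-3p against a cel-miR-39-3p spike-in control. n = 5; mean ± SD; one-way ANOVA with LSD test.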

[15] = tested on: hRECs; assay: Apoptosis; assay type: cell-based, human; settings: Annexin V flow cytometry; hyperglycemia; Fig. S7
In short: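 hRECs (passages 5–6) were seeded at 3000 cells/mL and grown 120 h in low-glucose (5.5 mM), high-glucose (25 mM) or low-glucose + 20 mM mannitol (osmotic control) medium. TTR homotetramer (1 μM) or test peptide (1 μM) was added to the high-glucose medium. Apoptosis was measured by FITC Annexin V staining and flow cytometry.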

[16] = tested on: p-STAT4; assay: Western blot in hRECs; assay type: cell-based, human; settings: high glucose (increased by HG), 1 μM, n = 3; Fig. 4D, E
In short: (§5)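 hRECs (passages 5–6; 3000 cells/mL) were cultured 120 h in 5.5 mM glucose, 25 mM glucose or mannitol control medium, with 1 μM test peptide or TTR homotetramer added to high glucose. Lysis was in RIPA with protease/phosphatase inhibitors. Lysates were resolved on 10% SDS–PAGE, transferred to PVDF, blocked in 5% milk, probed and developed by ECL.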

[17] = tested on: hRECs; assay: Wound healing assay; assay type: cell-based, human; settings: high glucose, 1 μM, 24 h, n = 5; Fig. 3B, C
In short: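 Wound-healing kit assay on hRECs (passages 5–6) in high-glucose (25 mM) phenol red-free DMEM containing 1 μM test compound. Low glucose (5.5 mM) and mannitol (20 mM) osmotic controls included. Closure followed over 24 h; n = 5; mean ± SD, one-way ANOVA with LSD post hoc test.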

[18] = tested on: FBXW7; assay: Western blot in hRECs; assay type: cell-based, human; settings: high glucose (decreased by HG), 1 μM, n = 3; Fig. 4D, F
In short: as §5

[19] = tested on: STAT4; assay: Western blot in hRECs; assay type: cell-based, human; settings: high glucose (increased by HG), 1 μM, n = 3; Fig. 4D, E
In short: as §5

[20] = Kidney and liver pathological indexes; assay type: in vivo, rat (Sprague–Dawley); settings: serum, STZ rats (raised vs normal), intravitreal AAV9
In short: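 STZ-diabetic male SD rats were given intravitreal AAV9 every 8 weeks (5 μL, 1 × 10^12 vg/mL) or saline. Serum ALT, AST and ALP activities and BUN and creatinine concentrations were measured on an automatic biochemical analyzer.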

[21] = tested on: Notch 1; assay: Western blot in hRECs; assay type: cell-based, human; settings: high glucose (increased by HG), 1 μM, n = 3; Fig. 4D, G
In short: as §5

[22] = tested on: hRECs; assay: CCK-8 proliferation assay; assay type: cell-based, human; settings: 1 μM, 5 days
In short: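 hRECs (passages 5–6; 3000 cells/mL) were grown in 25 mM glucose medium with 1 μM test peptide or TTR homotetramer, with 5.5 mM glucose and mannitol osmotic controls. Proliferation was read by CCK-8 after 5 days of culture; n = 5.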

[23] = tested on: hnRNPA2B1; settings: ref [33], [34]; cited from earlier work
[24] = tested on: hRECs; assay: Cell entry and localization in hRECs; assay type: cell-based, human; settings: 1 μM, 2 h incubation, HG medium, 37 °C; confocal microscopy; Fig. 1D
In short: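 Passage-6 hRECs spent 24 h in high-glucose medium at 37 °C, then 2 h with 1 μM test peptide, TTR homotetramer or scrambled peptide. Cells were PBS-washed, fixed (4% PFA, 20 min), permeabilized (0.1% Triton X-100) and stained overnight at 4 °C with anti-hnRNPA2B1, anti-TTR or anti-His-tag. Alexa Fluor 488/594 secondaries and Hoechst 33342 were used; imaging was confocal.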

[25] = tested on: p-AKT; assay: Western blot in hRECs; assay type: cell-based, human; settings: high glucose (increased by HG), 1 μM, n = 3; Fig. 4D, H
In short: as §5

[26] = tested on: hRECs; assay: Tube formation assay; assay type: cell-based, human; settings: high glucose, 1 μM, basement membrane matrix, 4 h, n = 5; Fig. 3D, E
In short: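 hRECs (passages 5–6) in 25 mM glucose medium with 1 μM test peptide or TTR homotetramer, plus low-glucose and mannitol osmotic controls, were plated on basement membrane matrix. Tube formation was then assessed.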

[27] = tested on: hRECs; settings: high-glucose environment; ref [33], [34]; cited from earlier work
[28] = tested on: VEGFA; assay: Western blot in hRECs; assay type: cell-based, human; settings: high glucose (enhanced by HG), n = 3; Fig. S8A, C
[29] = tested on: STAT4 mRNA; assay: qPCR in hRECs; assay type: cell-based, human; settings: high glucose, 1 μM, n = 5, Fig. 4A
In short: as §4

[30] = tested on: p-mTOR; assay: Western blot in hRECs; assay type: cell-based, human; settings: high glucose (increased by HG), 1 μM, n = 3; Fig. 4D, I
In short: as §5

[31] = tested on: FBXW7 mRNA; assay: qPCR in hRECs; assay type: cell-based, human; settings: high glucose, 1 μM, n = 5, Fig. 4C
In short: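 Total RNA came from hRECs grown 120 h in low-glucose, 25 mM high-glucose or mannitol control medium, with 1 μM test peptide or TTR homotetramer in high glucose. FBXW7 mRNA was quantified by qPCR with GAPDH as reference.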

[32] = tested on: hRECs; assay: EdU DNA synthesis assay; assay type: cell-based, human; settings: high glucose (25 mM), 1 μM, n = 5; Fig. 2A, B
In short: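 hRECs (passages 5–6; 3000 cells/mL) were kept in 25 mM glucose medium with 1 μM test peptide or TTR homotetramer, with low-glucose and mannitol controls. DNA synthesis was detected with an EdU labeling kit by confocal imaging, nuclei counterstained with Hoechst 33342; n = 5.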

With “TTR overexpression: Rat TTR (GenBank: AAH86946.1) cloned into the pAAV-MCS vector and packaged in AAV9, intravitreal” the “VEGFA level (western blot)” value [1] was “neither THIP-4 administration nor elevated TTR expression affected the levels”, the fibronectin positivity ratio [2] was “lower” and the “HIF-1α level (IHC)” value [3] was “neither THIP-4 administration nor TTR overexpression affected the levels”. The rno-miR-223-3p expression [4] was “reversed”, the FBXW7 protein level [5] was “significantly reversed” and the STAT4 protein level [6] was “significantly reversed”. For the same substance, the “Notch 1 protein level” value [7] was “significantly reversed”, the “VEGFA level (IHC)” value [8] was “neither THIP-4 administration nor TTR overexpression affected the levels” and the p-STAT4 protein level [9] was “significantly reversed”. For the same substance, the PCNA positivity ratio [10] was “lower”, the p-AKT protein level [11] was “significantly reversed” and the “HIF-1α level (western blot)” value [12] was “neither THIP-4 administration nor elevated TTR expression affected the levels”. For the same substance, the p-mTOR protein level [13] was “significantly reversed”.
For transthyretin [TTR], the hsa-miR-223-3p expression level [14] was “reversed in the presence of TTR or the THIPs”, the apoptosis [15] was “not significantly influenced” and the p-STAT4 protein level [16] was “significantly reversed”. The wound healing [17] was “significantly inhibited the accelerated hREC healing”, the FBXW7 protein level [18] was “significantly reversed” and the STAT4 protein level [19] was “significantly reversed”. For the same substance, the ALT activity ([20]; Fig. S12D) was “could not be affected by TTR or THIP-4”, the AST activity ([20]; Fig. S12E) was “could not be affected by TTR or THIP-4” and the ALP activity ([20]; Fig. S12F) was “could not be affected by TTR or THIP-4”. The “Notch 1 protein level” value [21] was “significantly reversed”, the “proliferation (CCK-8), high glucose” value ([22]; high glucose (25 mM), n = 5, Fig. 2C) was “significantly abrogated” and the “proliferation (CCK-8), low glucose” value ([22]; low glucose (5.5 mM), Fig. S6) was “neither TTR nor the THIPs inhibited hREC proliferation”. For the same substance, the “level of hnRNPA2B1” value [23] was “could not affect the level of hnRNPA2B1”, the cellular localization [24] was “mainly accumulated in the nucleus and their signals overlapped with that of hnRNPA2B1” and the p-AKT protein level [25] was “significantly reversed”. For the same substance, the “tube length (tube formation)” value [26] was “reversed by TTR and the THIPs”, the “neovascularization of hRECs” value [27] was “inhibits the neovascularization of hRECs in a high-glucose environment” and the VEGFA level [28] was “neither the THIPs nor TTR could reverse this effect”. For the same substance, the STAT4 expression level [29] was “reversed in the presence of TTR or the THIPs”, the p-mTOR protein level [30] was “significantly reversed” and the FBXW7 expression level [31] was “this trend was reversed”. The “DNA synthesis (EdU)” value [32] was “significantly reversed this trend”.
